Assay [1] deals with T1, Human rhinovirus A protease (Human rhinovirus sp.) (UniProt Q4U254).
T1 sequence (whole entry): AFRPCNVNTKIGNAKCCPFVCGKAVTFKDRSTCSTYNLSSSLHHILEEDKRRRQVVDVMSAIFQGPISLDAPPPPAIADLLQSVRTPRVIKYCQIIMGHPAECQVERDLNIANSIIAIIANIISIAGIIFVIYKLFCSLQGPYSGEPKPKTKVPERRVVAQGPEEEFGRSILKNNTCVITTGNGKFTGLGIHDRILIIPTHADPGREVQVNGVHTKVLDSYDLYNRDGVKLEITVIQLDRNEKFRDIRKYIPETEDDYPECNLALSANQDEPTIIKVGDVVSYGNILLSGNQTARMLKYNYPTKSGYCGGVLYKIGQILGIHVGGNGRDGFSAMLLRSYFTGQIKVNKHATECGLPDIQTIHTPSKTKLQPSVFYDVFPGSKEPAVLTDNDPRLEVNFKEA
The assay is described as follows: Rate of inactivation of Human Rhinovirus 14 (HRV14) Protease 3C. The essentials: (§1)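 Irreversible (Michael acceptor) inactivation of HRV-14 3C protease, reported as a second-order rate of inactivation in M^-1 sec^-1.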

In a further assay the test system is HeLa. The assay is described as follows: 50% cytotoxic concentration required to inhibit HRV-14 infected H1HeLa cells. The settings on record: Homo sapiens. Format: functional.
Assay [2] concerns the target T2, Human rhinovirus A protease (Human rhinovirus sp., UniProt Q4U254).
T2 sequence (Q4U254 whole entry): T1 sequence (whole entry)
In words: Inhibition of Human Rhinovirus 14 (HRV14) Protease 3C.

Assay [3] concerns the target T1, Human rhinovirus A protease (Human rhinovirus sp.). The assay is described as follows: Ability to inactivate Human Rhinovirus 2 Protease 3C.
Assay [4] has as its target T2, Human rhinovirus A protease. In words: 50% effective concentration required to inhibit Human Rhinovirus 10 Protease 3C.
The target is the same in assay [5]. The assay is described as follows: 50% effective concentration required to inhibit Human Rhinovirus 1A Protease 3C.
Assay [6] shares this target. In words: 50% effective concentration required to inhibit Human Rhinovirus 2 Protease 3C.
Assay [7] has as its target T1, Human rhinovirus A protease (Human rhinovirus sp.). The assay is described as follows: Ability to inactivate Human Rhinovirus 16 Protease 3C.
Assay [8] addresses T2, Human rhinovirus A protease. In words: 50% effective concentration required to inhibit Human Rhinovirus 89 Protease 3C.
Assay [9] shares this target. In words: 50% effective concentration required to inhibit Human Rhinovirus 16 Protease 3C.
The target in assay [10] is T1, Human rhinovirus A protease (Human rhinovirus sp.). The assay is described as follows: Ability to inactivate Human Rhinovirus 89 Protease 3C.
Assay [11] has the same target. The assay is described as follows: Evaluated for the rate of inactivation of Human Rhinovirus 14 (HRV14) Protease 3C. The essentials: as §1

pEC50: −log10 of the molar value.

Compound `CCOC(=O)/C=C/[C@H](C[C@@H]1CCNC1=O)NC(=O)/C=C/c1cc(Br)ccc1Br` had a K obs / 1 in assay [1] of 6850 M⁻¹ s⁻¹.
Broadly, the CC50 is the concentration giving 50% cytotoxicity. Read a low CC50 as greater toxicity to the cells. A word on the pEC50: it is the EC50 on a negative log10 scale, so that one unit is a factor of ten. In the case of `CCOC(=O)/C=C/[C@H](C[C@@H]1CCNC1=O)NC(=O)c1ccc2ccc(Br)cc2c1`, in the assay with HeLa, the CC50 was > 50000 nM. Further, the pEC50 in assay [2] is 6.74. In assay [1], the K obs / 1 was found to be 31400 M⁻¹ s⁻¹.
With `CCOC(=O)/C=C/[C@H](C[C@@H]1CCNC1=O)NC(=O)c1cc(-c2ccccc2)oc1C`, the CC50 in the assay on HeLa is > 100000 nM. In assay [2], this compound had a pEC50 of 5.71. The compound further showed a K obs / 1 in assay [1] of 4740 M⁻¹ s⁻¹.
Turning to `CCOC(=O)/C=C/[C@H](C[C@@H]1CCNC1=O)NC(=O)C1=Cc2cc(Br)ccc2OC1`, the K obs / 1 was found to be 372 M⁻¹ s⁻¹ in assay [3] and 25000 M⁻¹ s⁻¹ in assay [1]. Besides, the CC50 in the assay with HeLa was > 100000 nM. In addition, the pEC50 in assay [4] was 6.26; in assay [2] it was 6.74.
As to `CCOC(=O)/C=C/[C@H](C[C@@H]1CCNC1=O)NC(=O)/C=C/c1cc2c(cc1Br)OCO2`, the cytotoxic concentration (CC50) with HeLa was > 100000 nM. Moreover, the pEC50 in [2] was 6.31. Further, the K obs / 1 in assay [1] is 14400 M⁻¹ s⁻¹.
As for `CCOC(=O)/C=C/[C@H](C[C@@H]1CCNC1=O)NC(=O)C1=Cc2ccccc2OC1`, the CC50 in the assay with HeLa is > 100000 nM. This compound also gave a pEC50 in assay [2] of 5.92. Further, the K obs / 1 in assay [1] amounted to 886 M⁻¹ s⁻¹.
For the compound `CCOC(=O)/C=C/[C@H](C[C@@H]1CCNC1=O)NC(=O)C1=Cc2cc(Cl)ccc2OC1`, the negative-log EC50 (pEC50) is 5.29 in assay [5], 6.19 in assay [6], 6.34 in assay [4] and 6.80 in assay [2]. The K obs / 1 in [3] came to 385 M⁻¹ s⁻¹; in assay [1], 19700 M⁻¹ s⁻¹; in assay [7], 2200 M⁻¹ s⁻¹. For the same compound, in the assay with HeLa, the cytotoxic concentration (CC50) is > 100000 nM.
For the compound `CCOC(=O)/C=C/[C@H](CCC(N)=O)NC(=O)C(Cc1ccccc1)NC(=O)[C@H](CC(C)C)NC(=O)OCc1ccccc1` (stereo partly specified), the pEC50 is 5.20 in assay [8]; 5.64 in assay [9]; 5.80 in assay [6]; 6.22 in assay [4]; 6.27 in assay [2]. Besides, the K obs / 1 in assay [3] came to 2000 M⁻¹ s⁻¹; in [10], 3440 M⁻¹ s⁻¹; in assay [1], 25000 M⁻¹ s⁻¹; in [7] it was 6530 M⁻¹ s⁻¹. The CC50 in the assay on HeLa is > 100000 nM.
With `CCOC(=O)/C=C/[C@H](C[C@@H]1CCNC1=O)NC(=O)c1ccc2ccccc2c1`, the negative-log EC50 (pEC50) in assay [6] was 5.85; in assay [2], 6.82. In addition, the values for the K obs / 1 in assay [3] and in assay [1] were 110 M⁻¹ s⁻¹ and 1090 M⁻¹ s⁻¹, respectively. In addition, the CC50 in the assay on HeLa was > 100000 nM.
As to `CCOC(=O)/C=C/[C@H](C[C@@H]1CCNC1=O)NC(=O)/C=C/c1ccc(F)c(Br)c1`, the CC50 in the assay on HeLa was > 100000 nM. Besides, the pEC50 in assay [2] is 6.20. Besides, the K obs / 1 in assay [1] was 2860 M⁻¹ s⁻¹.
Compound `CCOC(=O)/C=C/[C@H](C[C@@H]1CCNC1=O)NC(=O)/C=C/c1cccc(Br)c1` gave a K obs / 1 in assay [11] of 2560 M⁻¹ s⁻¹. For the same compound, the CC50 with HeLa was > 10000 nM. Further, the negative-log EC50 (pEC50) in assay [2] is 5.85.
Consider `CCOC(=O)/C=C/[C@H](C[C@@H]1CCNC1=O)NC(=O)/C=C/c1ccc2c(c1)OCO2`, for which the CC50 with HeLa was > 10000 nM. In addition, the pEC50 in assay [2] is 5.74. Moreover, the K obs / 1 in [1] turned out to be 1960 M⁻¹ s⁻¹.
The corresponding values for `CCOC(=O)/C=C/[C@H](C[C@@H]1CCNC1=O)NC(=O)/C=C/c1ccc(C)c(Br)c1` are > 10000 nM, 5.89 and 4080 M⁻¹ s⁻¹.
The corresponding values for `CCOC(=O)/C=C/[C@H](C[C@@H]1CCNC1=O)NC(=O)c1ccc2cc(C)ccc2c1` are > 100000 nM, 6.06 and 5000 M⁻¹ s⁻¹.

The record behind these values is ChEMBL document CHEMBL1135407, “Structure-based design of a parallel synthetic array directed toward the discovery of irreversible inhibitors of human rhinovirus 3C protease” (J Med Chem, 2002).
